Screening results deposited in PubChem by several laboratories.
A selection: hits, their analogues and other compounds. The true share with any hit is near 2.9%.
ATG4B inhibitor: ATG4B protease inhibitors, primary screen, biochemical, fluorescence, uHTS; actives 0.51% (n = 340,000); inhibition, % at 8.33 µM; ATG4B cleavage of LC3-PLA2, NBD-HPC fluorescence, 1 h; Cysteine protease ATG4B (Homo sapiens), Q9Y4P1; in the data active = inhibition above about 40%
MEKK3 PB1 HTS: modulators of MEKK3-MEK5 PB1 binding, primary screen, biochemical, wildtype MEKK3, multiplex bead flow cytometry, Alexa488-MEK5 | Mitogen-activated protein kinase kinase kinase 3 (Homo sapiens), Q99759 | bead-based flow cytometry, Alexa488-MEK5 binding to MEKK3; actives lie on both sides; 0 = blocked by unlabeled MEK5, 100 = vehicle | binding response (% of control), % at 10 µM | actives 1.4% (n = 290,000) | AID 1529, 2009;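 active = binding response more than 3 SD above or below the average of its plate-row segment, actives on both sides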;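 also: Alexa488 bead fluorescence after subtracting the streptavidin-only scavenger bead signal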
Dynein transport: inhibitors of GR-EGFP nuclear translocation, primary screen, dynein cargo transport inhibitor project, imaging, high-content, 3617.4 mouse cells. test concentration mostly 20 µM; stimulated with dexamethasone, 1 µM; stronger effect = lower value. z-score, hits read low. actives 0.47% (n = 220,000). AID 1381, 2008;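 active = plate z-score of nuclear minus cytoplasmic receptor signal below a set negative limit, without overly bright fluorescence or cell loss, cut at about -3.5 in these data, passing the limit was not always enough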;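 also: z-score of nuclear minus cytoplasmic ring GR-EGFP intensity difference per well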
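Buffer or medium: Induction medium lacking tetracycline, stripped serum | Also added: Dexamethasone agonist, 1.0 µM final, for 30 min | Timing: 48 h induction, 1 h compound, 30 min dex at 37 °C | Detection: Formaldehyde fixation, Hoechst nuclear stain, 10x automated fluorescence imaging | Measure: Nuclear versus cytoplasmic GR-EGFP signal, averaged per well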
MEKK2 mut-MEK5: MEK5 binding signal on mutant MEKK2 PB1, primary screen, biochemical, multiplex bead flow cytometry, Alexa488-MEK5; Alexa488-MEK5 binding to MEKK2 mutant; percent response, % at 10 µM; actives 0.35% (n = 290,000); in the data active = percent response above about 24%, passing the limit was not always enough
B2AR ag: beta2AR agonists driving receptor internalization, primary screen, cell-based, FAP fluorogen, flow cytometry; Beta-2 adrenergic receptor (Homo sapiens), P07550; response, % (test concentration not listed); actives 0.43% (n = 340,000); Am2.2-beta2AR cells;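 active = response above a set limit, near 3 SD of response in nonfluorescent compounds, cut at about 42% in these data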
Target sequence (P07550 whole entry, looked up): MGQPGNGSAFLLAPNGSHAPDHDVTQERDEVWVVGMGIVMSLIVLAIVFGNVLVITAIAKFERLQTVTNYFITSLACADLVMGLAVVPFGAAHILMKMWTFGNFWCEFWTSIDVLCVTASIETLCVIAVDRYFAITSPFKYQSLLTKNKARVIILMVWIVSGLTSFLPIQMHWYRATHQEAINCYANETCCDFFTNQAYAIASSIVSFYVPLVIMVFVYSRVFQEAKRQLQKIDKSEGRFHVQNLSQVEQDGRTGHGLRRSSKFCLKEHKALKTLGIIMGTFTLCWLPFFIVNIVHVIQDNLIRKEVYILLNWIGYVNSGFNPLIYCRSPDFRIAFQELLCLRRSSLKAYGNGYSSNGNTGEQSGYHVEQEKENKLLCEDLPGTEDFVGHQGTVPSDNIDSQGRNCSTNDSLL
MEKK2wt PB1 HTS: modulators of MEK5 binding to wildtype MEKK2, primary screen, biochemical, multiplex bead flow cytometry, Alexa488-MEK5. Mitogen-activated protein kinase kinase kinase 2 (Homo sapiens), Q9Y2U5. binding response (% of control), % at 10 µM. Alexa488-MEK5 binding to MEKK2 WT; actives lie on both sides. actives 1.1% (n = 290,000); in the data active = binding response below about 67% or above about 130%
MEKK2wt confirm: modulators of MEK5 binding to wildtype MEKK2, confirmation, biochemical, single concentration, multiplex bead flow cytometry | actives 2.4% (n = 5,900) | AID 1892, 2009 | binding response (% of control), % at 10 µM | shares compounds with MEKK3 PB1 HTS | Alexa488-MEK5 binding to MEKK2 WT; actives lie on both sides; in the data active = binding response below about 16% or above about 210%; inactive = in between
MEKK2mut-MEK5: mutant MEKK2 PB1-MEK5 binding signal retest – biochemical, single concentration, multiplex bead flow cytometry, confirmation | Alexa488-MEK5 binding to MEKK2 mutant | shares compounds with MEKK3 PB1 HTS | percent response, % at 10 µM | AID 1893, 2009 | actives 2% (n = 5,900); in the data active = percent response mostly above about 71%, no sharp cut-off; inactive = mostly below about 38%;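 also: higher means compound restores mutant binding toward wildtype level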
MEKK3 confirm: MEKK3 wild-type PB1 binding to MEK5, inhibitors, confirmation, biochemical, bead multiplex flow cytometry, single concentration, wildtype | shares compounds with MEKK3 PB1 HTS | Alexa488-MEK5 binding to MEKK3; stronger effect = lower value | binding response (% of control), % at 10 µM | actives 1.8% (n = 5,900);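 active = binding response below 72% of control, or above a set upper limit, though filed actives all read lower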;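 also: 100% = DMSO only wells and 0% = binding blocked by excess unlabeled MEK5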
* hit, by the source's call; . = not tested or not shown; [ ] = remark or other dose.

SMILES | ATG4B inhibitor | MEKK3 PB1 HTS | Dynein transport | MEKK2 mut-MEK5 | B2AR ag | MEKK2wt PB1 HTS | MEKK2wt confirm | MEKK2mut-MEK5 | MEKK3 confirm
CCOC(=O)C1=C(C)NC(=O)C1CC(=O)Nc1ccccc1 (stereo not drawn) | . | 125.0* | -0.102 | 6.0 | . | 115.0 | 102.0 | 2.0 | 99.0
COc1ccccc1C(=O)NNC(=O)C1CC=CCC1 (stereo not drawn) | 11.2 | 25.0*[inhibitor] | . | -20.0 | 1.4 | 38.0*[inhibitor] | 103.0 | 1.0 | 102.0
Nc1c(N(Cc2ccco2)C(=O)COc2ccc(Cl)cc2)c(=O)[nH]c(=O)n1Cc1ccccc1 | -14.7 | . | . | . | -0.2 | . | . | . | .
CCC(=O)NC(=S)Nc1ccc(OC)cc1OC | 8.6 | 134.0* | 0.0907 | 0.0 | -5.0 | 110.0 | 95.0 | 1.0 | 94.0
CCCCCCCCC1=NCCc2c1[nH]c1ccccc21 | 8.8 | 99.0 | . | 54.0* | 11.3 | 159.0* | 157.0 | 25.0 | 100.0
O=C1Cc2cc(S(=O)(=O)Nc3ccc(N4CCOCC4)cc3)ccc2N1 | 9.3 | . | . | . | -0.8 | . | . | . | .
O=C(NCCCc1nc2ccccc2[nH]1)c1ccc(F)cc1 | -15.2 | 108.0 | 0.229 | 0.0 | -3.1 | 110.0 | . | . | .
CC(NC(=O)NC1CCCCC1)C(c1cccs1)N1CCN(Cc2ccccc2)CC1 (stereo not drawn) | -4.1 | 99.0 | -0.444 | -3.0 | -3.5 | 99.0 | . | . | .
Cc1[nH]c(=O)nc(NN=Cc2ccc(Cl)cc2)c1C(=O)Nc1ccc(Cl)cc1 | 1.5 | . | . | . | -4.3 | . | . | . | .
Cc1ccc(S(=O)(=O)N2CCCCC2c2cccnc2)c(C)c1C (stereo not drawn) | 1.0 | 95.0 | -0.298 | -7.0 | 7.3 | 96.0 | . | . | .
O=C(/C=C/c1cccs1)N1CCN(c2ccc(F)cc2)CC1 | 4.8 | 76.0 | 0.836 | -30.0 | 2.9 | 62.0*[inhibitor] | 100.0 | 0.0 | 100.0
CCOC(=O)c1c(NC(=O)C[n+]2ccc(Cc3ccccc3)cc2)sc(C)c1C | 3.3 | 94.0 | -0.828 | 11.0 | 1.3 | 138.0* | 191.0 | 53.0 | 111.0
Cc1cc(=O)[nH]c(N/N=C/C2=C(N3CCOCC3)C(=C\c3ccc(Cl)cc3)/CC2)n1 | -6.3 | 135.0* | -1.25 | 2.0 | -10.2 | 112.0 | 101.0 | -2.0 | 101.0
Cc1ccc(C)c(-c2ccc(=O)n(Cc3ccc(F)cc3Cl)n2)c1 | 14.5 | 128.0* | . | 34.0* | -19.4 | 132.0 | 100.0 | 0.0 | 104.0
CC1(C)Cc2ccccc2/C(=C/C(=O)N2CCCCCC2)N1 | 2.9 | 79.0*[inhibitor] | -2.22 | -9.0 | -3.5 | 85.0 | 103.0 | 3.0 | 102.0
COc1ccc(C(OC(=O)c2ccco2)C(=O)NC(C)(C)C)cc1 (stereo not drawn) | 1.5 | 139.0* | -0.233 | 6.0 | 2.9 | 120.0 | 98.0 | -6.0 | 101.0
COc1ccc(/C=C(\NC(=O)c2ccccc2)C(=O)NCc2cccnc2)cc1 | 1.6 | 101.0 | . | 0.0 | -4.6 | 97.0 | . | . | .
CC(=O)Nc1ccc(OCC(O)Cn2c(C)nc3ccccc32)cc1 (stereo not drawn) | 5.2 | 101.0 | 1.87 | 10.0 | -0.2 | 106.0 | . | . | .
